Reference: ChEMBL document CHEMBL4376814, “Novel cyclin-dependent kinase 9 (CDK9) inhibitor with suppression of cancer stemness activity against non-small-cell lung cancer” (Eur J Med Chem, 2019)
Calls of active or inactive are those of the source. The rule behind the calls is not given here.

How the values were obtained:
[1] = target: Serine/threonine-protein kinase Nek3 (Homo sapiens) (UniProt P51956); assay: Inhibition of recombinant full-length human NEK3 at 1 uM using myelin basic protein as substrate measured after 40 mins in presence of [gamma33P]ATP by scintillation counting method relative to control
NCI-H1299 [2] = assay: Induction of apoptosis in human H1299 cells assessed as increase in cleaved caspase 3 expression at 0.25 to 1 uM after 24 hrs by Western blot analysis; type: functional, cell-based
Procedure, shortened: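 A549 or H1299 cells exposed to the indicated concentrations for 24 h. Protein extracts then immunoblotted for apoptosis-pathway proteins (Bcl2, Bim, cleaved caspase 3).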

[3] = target: Mitogen-activated protein kinase kinase kinase kinase 5 (Homo sapiens) (UniProt Q9Y4K4); assay: Inhibition of recombinant full-length human MAP4K5 at 1 uM using MBP as substrate measured after 40 mins in presence of [gamma33P]ATP by scintillation counting method relative to control
[4] = system: Proto-oncogene tyrosine-protein kinase receptor Ret (Homo sapiens), P07949 [V804L]; assay: Inhibition of human Ret V804L mutant (658 to end residues) at 1 uM using KKKVSRSGLYRSPSMPENLNRPR as substrate measured after 40 mins in presence of [gamma33P]ATP by scintillation counting method relative to control
Procedure, shortened: (§1)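 Percent inhibition of kinase activity at a single compound concentration, measured by the outsourced Eurofins KinaseProfiler panel. Values are the mean of two independent experiments.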

[5] = target: Wee1-like protein kinase (Homo sapiens) (UniProt P30291); assay: Inhibition of recombinant human Wee1 (214 to end residues) at 1 uM using LSNLYHQGKFLQTFCGSPLYRRR as substrate measured after 40 mins in presence of [gamma33P]ATP by scintillation counting method relative to control
[6] = target: Casein kinase II subunit alpha (Homo sapiens) (UniProt P68400); assay: Inhibition of full length recombinant human CK2alpha1 at 1 uM using RRRDDDSDDD as substrate measured after 40 mins in presence of [gamma33P]ATP by scintillation counting method relative to control
Sequence of Casein kinase II subunit alpha (Homo sapiens) (P68400 whole entry, looked up): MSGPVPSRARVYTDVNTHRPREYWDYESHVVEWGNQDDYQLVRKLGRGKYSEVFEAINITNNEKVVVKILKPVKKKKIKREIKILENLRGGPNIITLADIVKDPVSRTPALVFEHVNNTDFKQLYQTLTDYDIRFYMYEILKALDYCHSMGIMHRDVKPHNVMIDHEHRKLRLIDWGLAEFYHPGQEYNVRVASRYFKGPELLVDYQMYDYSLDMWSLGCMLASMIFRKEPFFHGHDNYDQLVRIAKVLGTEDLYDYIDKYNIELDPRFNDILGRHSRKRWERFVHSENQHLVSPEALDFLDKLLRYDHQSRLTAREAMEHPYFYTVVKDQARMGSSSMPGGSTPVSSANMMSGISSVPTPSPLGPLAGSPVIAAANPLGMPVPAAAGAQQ

[7] = target: Serine/threonine-protein kinase 4 (Homo sapiens) (UniProt Q13043); assay: Inhibition of recombinant full-length human MST1 at 1 uM using KKSRGDYMTMQIG as substrate measured after 40 mins in presence of [gamma33P]ATP by scintillation counting method relative to control
Sequence of Serine/threonine-protein kinase 4 (Homo sapiens) (Q13043 whole entry): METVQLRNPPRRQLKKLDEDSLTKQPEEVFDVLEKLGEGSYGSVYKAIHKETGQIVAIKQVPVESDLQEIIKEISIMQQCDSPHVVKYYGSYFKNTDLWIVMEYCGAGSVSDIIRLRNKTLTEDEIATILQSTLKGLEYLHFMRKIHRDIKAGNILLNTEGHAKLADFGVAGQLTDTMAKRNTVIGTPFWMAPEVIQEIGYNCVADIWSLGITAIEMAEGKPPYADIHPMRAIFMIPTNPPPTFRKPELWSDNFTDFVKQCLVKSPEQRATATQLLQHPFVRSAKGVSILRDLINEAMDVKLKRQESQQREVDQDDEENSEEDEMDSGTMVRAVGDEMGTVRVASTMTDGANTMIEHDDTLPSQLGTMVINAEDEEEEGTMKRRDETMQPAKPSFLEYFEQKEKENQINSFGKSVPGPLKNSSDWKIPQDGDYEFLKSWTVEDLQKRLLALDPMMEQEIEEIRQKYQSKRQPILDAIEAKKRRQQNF

NCI-H1299 [8] = assay: Induction of apoptosis in human H1299 cells assessed as early apoptotic cells at 0.25 uM after 48 hrs by AnnexinV-FITC/PI staining-based flow cytometric analysis (reference value: 0.248%); type: functional
HepG2 = assay: Antiproliferative activity against human HepG2 cells assessed as inhibition of cell viability at 10 uM after 72 hrs by CCK-8 assay relative to control; type: functional; conditions: HepG2, 72 h
Procedure, shortened: (§2)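 Single-concentration viability screen using CCK-8. Cells were seeded at 3000/well and treated for 72 h. A450 read after 1-4 h with reagent. Percent inhibition calculated against untreated control and blank wells as (Ac−As)/(Ac−Ab)×100%.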

[9] = system: Hepatocyte growth factor receptor (Homo sapiens), P08581 [Y1230D]; assay: Inhibition of recombinant human MET A1209G/V1290L/Y1248D mutant (974 to end residues) at 1 uM using KKKGQEEEYVFIE as substrate measured after 40 mins in presence of [gamma33P]ATP by scintillation counting method relative to control
NCI-H1299 [10] = assay: Antiproliferative activity against human H1299 cells assessed as inhibition of cell viability at 1 uM after 72 hrs by CCK-8 assay relative to control; type: functional; conditions: NCI-H1299, 72 h; procedure, shortened: as §2
[11] = target: Tyrosine-protein kinase BTK (Homo sapiens) (UniProt Q06187); assay: Inhibition of full-length recombinant human BTK at 1 uM using KVEKIGEGTYGVVYK as substrate measured after 40 mins in presence of [gamma33P]ATP by scintillation counting method relative to control
Procedure, shortened: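 Single-point inhibition at 1 µM was measured in the Eurofins KinaseProfiler panel. Values are the mean of two independent experiments.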

[12] = system: Dual specificity protein kinase TTK (Homo sapiens), P33981 [S389A]; assay: Inhibition of recombinant full-length human TTK S389A mutant at 1 uM using MBP as substrate measured after 40 mins in presence of [gamma33P]ATP by scintillation counting method relative to control
Sequence of Dual specificity protein kinase TTK (Homo sapiens), P33981 [S389A] (P33981 whole entry S389A, the tested form may be a part): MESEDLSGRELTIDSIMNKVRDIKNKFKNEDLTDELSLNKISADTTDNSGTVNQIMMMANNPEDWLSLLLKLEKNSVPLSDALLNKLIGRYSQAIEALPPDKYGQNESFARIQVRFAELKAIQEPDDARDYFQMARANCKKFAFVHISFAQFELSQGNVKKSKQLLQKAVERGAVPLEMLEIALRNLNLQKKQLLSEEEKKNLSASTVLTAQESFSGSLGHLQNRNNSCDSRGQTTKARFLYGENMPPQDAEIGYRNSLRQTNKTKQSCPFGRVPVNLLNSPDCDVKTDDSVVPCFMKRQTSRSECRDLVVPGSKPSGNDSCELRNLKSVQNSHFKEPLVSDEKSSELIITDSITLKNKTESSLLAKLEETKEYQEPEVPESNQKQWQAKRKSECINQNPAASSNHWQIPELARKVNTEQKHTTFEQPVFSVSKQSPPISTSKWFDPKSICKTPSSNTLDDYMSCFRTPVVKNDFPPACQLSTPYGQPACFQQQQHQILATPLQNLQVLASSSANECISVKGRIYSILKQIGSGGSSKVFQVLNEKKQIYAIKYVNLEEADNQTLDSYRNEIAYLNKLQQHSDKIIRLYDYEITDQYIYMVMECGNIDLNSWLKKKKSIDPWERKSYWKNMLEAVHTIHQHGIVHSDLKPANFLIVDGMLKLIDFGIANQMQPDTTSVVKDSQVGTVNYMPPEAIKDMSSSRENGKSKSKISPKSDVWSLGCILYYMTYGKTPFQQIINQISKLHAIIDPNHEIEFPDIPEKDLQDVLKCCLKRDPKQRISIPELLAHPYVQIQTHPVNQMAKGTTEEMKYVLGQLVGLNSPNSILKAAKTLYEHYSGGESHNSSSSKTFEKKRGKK

[13] = target: Receptor tyrosine-protein kinase erbB-4 (Homo sapiens) (UniProt Q15303); assay: Inhibition of recombinant human ErbB4 (706 to 991 residues) at 1 uM using poly(Glu, Tyr) 4:1 as substrate measured after 40 mins in presence of [gamma33P]ATP by scintillation counting method relative to control
Sequence of Receptor tyrosine-protein kinase erbB-4 (Homo sapiens) (Q15303 whole entry, the tested form may be a part): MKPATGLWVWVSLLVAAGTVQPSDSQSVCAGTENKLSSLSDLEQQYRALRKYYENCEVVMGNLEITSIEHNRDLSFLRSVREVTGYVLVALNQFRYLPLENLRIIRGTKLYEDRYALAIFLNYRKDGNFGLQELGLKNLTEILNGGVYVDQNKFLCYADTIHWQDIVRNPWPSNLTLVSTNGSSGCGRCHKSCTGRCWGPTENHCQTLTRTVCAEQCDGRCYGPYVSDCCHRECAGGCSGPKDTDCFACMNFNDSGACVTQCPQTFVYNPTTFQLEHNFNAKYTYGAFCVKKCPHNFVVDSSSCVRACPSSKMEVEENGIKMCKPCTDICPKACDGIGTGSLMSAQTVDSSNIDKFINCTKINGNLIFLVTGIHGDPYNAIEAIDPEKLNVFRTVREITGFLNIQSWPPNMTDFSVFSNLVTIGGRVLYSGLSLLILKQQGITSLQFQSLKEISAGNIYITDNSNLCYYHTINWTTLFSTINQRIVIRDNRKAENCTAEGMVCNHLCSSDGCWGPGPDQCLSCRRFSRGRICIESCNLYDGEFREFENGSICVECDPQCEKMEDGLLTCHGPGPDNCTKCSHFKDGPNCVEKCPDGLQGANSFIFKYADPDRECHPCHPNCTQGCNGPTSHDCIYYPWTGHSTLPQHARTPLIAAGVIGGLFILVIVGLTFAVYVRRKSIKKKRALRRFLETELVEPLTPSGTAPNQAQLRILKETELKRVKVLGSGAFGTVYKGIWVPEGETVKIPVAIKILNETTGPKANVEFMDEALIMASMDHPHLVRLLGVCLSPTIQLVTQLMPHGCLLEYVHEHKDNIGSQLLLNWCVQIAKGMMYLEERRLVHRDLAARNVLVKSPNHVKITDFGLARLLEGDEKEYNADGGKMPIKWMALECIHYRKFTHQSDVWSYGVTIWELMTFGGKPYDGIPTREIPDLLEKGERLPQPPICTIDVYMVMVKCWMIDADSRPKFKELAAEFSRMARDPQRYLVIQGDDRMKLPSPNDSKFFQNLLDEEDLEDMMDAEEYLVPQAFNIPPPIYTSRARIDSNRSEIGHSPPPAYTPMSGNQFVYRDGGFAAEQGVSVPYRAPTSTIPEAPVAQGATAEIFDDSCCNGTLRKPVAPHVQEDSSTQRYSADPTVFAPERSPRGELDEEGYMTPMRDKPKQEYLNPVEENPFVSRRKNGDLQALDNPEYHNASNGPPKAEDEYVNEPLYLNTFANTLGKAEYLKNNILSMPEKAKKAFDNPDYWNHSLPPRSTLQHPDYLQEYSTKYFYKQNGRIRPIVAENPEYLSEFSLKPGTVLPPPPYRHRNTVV

[14] = target: Tyrosine-protein kinase JAK3 (Homo sapiens) (UniProt P52333); assay: Inhibition of recombinant human JAK3 (781 to end residues) at 1 uM using GGEEEEYFELVKKKK as substrate measured after 40 mins in presence of [gamma33P]ATP by scintillation counting method relative to control
Sequence of Tyrosine-protein kinase JAK3 (Homo sapiens) (P52333 whole entry): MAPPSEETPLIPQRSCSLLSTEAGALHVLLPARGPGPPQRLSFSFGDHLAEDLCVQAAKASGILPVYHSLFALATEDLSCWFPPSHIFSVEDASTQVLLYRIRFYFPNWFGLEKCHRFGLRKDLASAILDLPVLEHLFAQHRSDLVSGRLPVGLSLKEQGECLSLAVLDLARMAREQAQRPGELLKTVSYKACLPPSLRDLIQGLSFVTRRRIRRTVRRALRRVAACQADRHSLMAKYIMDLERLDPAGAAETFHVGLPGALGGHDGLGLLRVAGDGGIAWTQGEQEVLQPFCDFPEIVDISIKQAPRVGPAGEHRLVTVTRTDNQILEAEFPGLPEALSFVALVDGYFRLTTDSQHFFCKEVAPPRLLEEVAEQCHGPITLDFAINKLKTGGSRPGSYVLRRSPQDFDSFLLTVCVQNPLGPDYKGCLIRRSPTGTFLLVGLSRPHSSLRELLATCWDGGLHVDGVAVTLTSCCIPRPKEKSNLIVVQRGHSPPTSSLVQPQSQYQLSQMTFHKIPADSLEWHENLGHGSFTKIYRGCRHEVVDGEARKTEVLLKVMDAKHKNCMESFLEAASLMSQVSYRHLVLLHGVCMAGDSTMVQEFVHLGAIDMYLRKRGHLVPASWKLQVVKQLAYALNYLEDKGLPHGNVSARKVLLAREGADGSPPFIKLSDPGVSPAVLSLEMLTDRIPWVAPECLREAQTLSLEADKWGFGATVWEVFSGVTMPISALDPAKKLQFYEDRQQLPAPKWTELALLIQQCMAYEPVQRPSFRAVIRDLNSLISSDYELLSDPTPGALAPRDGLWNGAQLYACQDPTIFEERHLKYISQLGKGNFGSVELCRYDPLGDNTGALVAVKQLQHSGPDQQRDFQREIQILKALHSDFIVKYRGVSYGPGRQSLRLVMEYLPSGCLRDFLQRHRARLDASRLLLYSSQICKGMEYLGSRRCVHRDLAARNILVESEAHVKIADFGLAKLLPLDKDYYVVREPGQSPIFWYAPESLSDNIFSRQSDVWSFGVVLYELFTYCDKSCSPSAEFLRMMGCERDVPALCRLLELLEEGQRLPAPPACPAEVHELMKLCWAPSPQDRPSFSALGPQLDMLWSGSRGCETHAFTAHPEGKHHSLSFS

[15] = target: TGF-beta receptor type-2 (Homo sapiens) (UniProt P37173); assay: Inhibition of human TGFBR2 (188 to end residues) at 1 uM using myelin basic protein as substrate measured after 120 mins in presence of [gamma33P]ATP by scintillation counting method relative to control; procedure, shortened: as §1
[16] = target: Phosphatidylinositol 3-kinase C2 domain-containing subunit gamma (Homo sapiens) (UniProt O75747); assay: Inhibition of recombinant human PI3KC2gamma (468 to 1203 residues) at 1 uM using phosphatidylinositol as substrate measured after 40 mins by HTRF assay relative to control
[17] = target: Mitogen-activated protein kinase kinase kinase 20 (Homo sapiens) (UniProt Q9NYL2); assay: Inhibition of recombinant full-length human ZAK at 1 uM using MBP as substrate measured after 40 mins in presence of [gamma33P]ATP by scintillation counting method relative to control
Sequence of Mitogen-activated protein kinase kinase kinase 20 (Homo sapiens) (Q9NYL2 2-800 limits assumed): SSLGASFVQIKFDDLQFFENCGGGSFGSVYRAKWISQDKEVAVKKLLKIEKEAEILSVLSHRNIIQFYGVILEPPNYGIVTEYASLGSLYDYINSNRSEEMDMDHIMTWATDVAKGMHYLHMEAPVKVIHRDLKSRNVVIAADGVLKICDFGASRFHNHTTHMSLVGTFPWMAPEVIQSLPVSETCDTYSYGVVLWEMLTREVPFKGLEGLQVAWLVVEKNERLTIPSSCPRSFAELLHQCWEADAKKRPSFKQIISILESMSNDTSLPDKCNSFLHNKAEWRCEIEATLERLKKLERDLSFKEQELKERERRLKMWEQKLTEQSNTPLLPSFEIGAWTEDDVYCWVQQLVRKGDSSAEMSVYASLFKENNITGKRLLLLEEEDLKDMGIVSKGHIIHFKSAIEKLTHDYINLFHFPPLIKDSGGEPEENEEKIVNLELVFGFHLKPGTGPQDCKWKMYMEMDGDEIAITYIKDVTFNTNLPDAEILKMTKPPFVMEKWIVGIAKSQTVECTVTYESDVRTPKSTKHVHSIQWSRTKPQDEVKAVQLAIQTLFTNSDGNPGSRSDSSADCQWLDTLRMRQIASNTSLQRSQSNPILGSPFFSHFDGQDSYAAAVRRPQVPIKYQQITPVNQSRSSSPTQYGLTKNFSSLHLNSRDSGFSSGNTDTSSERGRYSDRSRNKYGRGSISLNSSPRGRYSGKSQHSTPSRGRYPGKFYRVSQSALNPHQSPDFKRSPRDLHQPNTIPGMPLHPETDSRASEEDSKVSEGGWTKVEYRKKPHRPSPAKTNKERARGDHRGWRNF

[18] = target: Serine/threonine-protein kinase 25 (Homo sapiens) (UniProt O00506); assay: Inhibition of human STK25 (1 to 308 residues) at 1 uM using RLGRDKYKTLRQIRQ as substrate measured after 40 mins in presence of [gamma33P]ATP by scintillation counting method relative to control; procedure, shortened: as §1
[19] = target: Death-associated protein kinase 1 (Homo sapiens) (UniProt P53355); assay: Inhibition of recombinant human DAPK1 (1 to 296 residues) at 1 uM using KKLNRTLSFAEPG as substrate measured after 40 mins in presence of [gamma33P]ATP by scintillation counting method relative to control
[20] = target: Serine/threonine-protein kinase PLK2 (Homo sapiens) (UniProt Q9NYY3); assay: Inhibition of human Snk (65 to 409 residues) at 1 uM using casein as substrate measured after 40 mins in presence of [gamma33P]ATP by scintillation counting method relative to control; procedure, shortened: as §1

Question: Which inhibition [1] does the source give for `CN(C)C(=O)c1cc2cnc(Nc3ccc(NC(=O)CCCCCCCN=C=S)cc3)nc2n1C1CCCC1` here?
Answer: 19%

Question: And the Activity (NCI-H1299 [2])?
Answer: Active

Question: What about the inhibition [3] of the same compound?
Answer: 75%

Question: And the inhibition [4]?
Answer: 46%

Question: What about the inhibition [5] of the same compound?
Answer: 8%

Question: And the inhibition [6]?
Answer: -5%

Question: What about the inhibition [7] of the same compound?
Answer: 17%

Question: And the Activity (NCI-H1299 [8])?
Answer: 0.432%

Question: And the inhibition at 10 µM (HepG2)?
Answer: 76%

Question: And the inhibition [9]?
Answer: 68%

Question: What about the inhibition at 1 µM (NCI-H1299 [10]) of the same compound?
Answer: 87.4%

Question: What about the inhibition [11] of the same compound?
Answer: 96%

Question: And the inhibition [12]?
Answer: 76%

Question: And the inhibition [13]?
Answer: 24%

Question: What about the inhibition [14] of the same compound?
Answer: 83%

Question: And the inhibition [15]?
Answer: 15%

Question: What about the inhibition [16] of the same compound?
Answer: 3%

Question: What about the inhibition [17] of the same compound?
Answer: 86%

Question: What about the inhibition [18] of the same compound?
Answer: -2%

Question: And the inhibition [19]?
Answer: -5%

Question: What about the inhibition [20] of the same compound?
Answer: 4%
